# Reference: ChEMBL document CHEMBL1155274, “Synthesis of some novel pyrazolo[3,4-b]pyridine and pyrazolo[3,4-d]pyrimidine derivatives bearing 5,6-diphenyl-1,2,4-triazine moiety as potential antimicrobial agents” (Eur J Med Chem, 2009)
# What was measured:
# Staphylococcus aureus [1] = test: Antimicrobial activity against Staphylococcus aureus MTCCB 737 at 100 ug/mL after 16 to 20 hrs by disk diffusion method; assay type: functional; conditions: read-out: IZ
# Summary of the method: (§1)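 Nutrient agar disc diffusion against bacterial strains, compounds in DMSO at a single test concentration. DMSO blank; tetracycline as reference drug. Plates incubated 16–20 h at 37 °C, and the inhibition zone was measured.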
# Escherichia coli [2] = test: Antimicrobial activity against Escherichia coli MTCCB 1652 at 100 ug/mL after 16 to 20 hrs by disk diffusion method; assay type: functional; conditions: read-out: IZ; summary of the method: as §1
# [3] = tested on: Staphylococcus epidermidis; test: Antimicrobial activity against Staphylococcus epidermidis MTCCB 1824 at 100 ug/mL after 16 to 20 hrs by disk diffusion method; assay type: functional; conditions: read-out: IZ; summary of the method: as §1
# Alternaria alternata [4] = test: Antimicrobial activity against Alternaria alternata at 100 ug/mL after 3 to 4 days by disk diffusion method; conditions: read-out: IZ
# Aspergillus fumigatus [5] = test: Antimicrobial activity against Aspergillus fumigatus at 100 ug/mL after 3 to 4 days by disk diffusion method; conditions: read-out: IZ
# Aspergillus niger [6] = test: Antimicrobial activity against Aspergillus niger at 100 ug/mL after 3 to 4 days by disk diffusion method; conditions: read-out: IZ
# Artemia salina = test: Toxicity against Artemia salina assessed as number of the nauplii died after 24 hrs; assay type: organism-based; conditions: in vivo
# Summary of the method: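 Artemia salina eggs were hatched in sea salt water (38 g/L) at 37 °C for 48 h with constant oxygen to give nauplii. Stocks were 10 mg per 2 mL DMSO, and five dilutions were run in triplicate with about 10 nauplii per vial. A DMSO-only vial served as control.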
# Escherichia coli [7] = test: Antimicrobial activity against Escherichia coli MTCCB 1652 after 24 hrs by serial dilution method; assay type: functional; conditions: MTCCB 1652, 24 h
# Summary of the method: (§2)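 Tube serial dilution in nutrient broth at compound levels of 6.25, 12.5, 25, 50 and 100. Each tube received standardized microbial suspension (10^7 cells/mL) and was incubated 24 h at 37 °C. MIC was the lowest concentration preventing growth, i.e. maintaining or reducing inoculum viability.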
# Staphylococcus aureus [8] = test: Antimicrobial activity against Staphylococcus aureus MTCCB 737 after 24 hrs by serial dilution method; assay type: functional; conditions: MTCCB 737, 24 h; summary of the method: as §2
# Aspergillus niger [9] = test: Antimicrobial activity against Aspergillus niger after 24 hrs by serial dilution method; assay type: functional; summary of the method: as §2
# Alternaria alternata [10] = test: Antimicrobial activity against Alternaria alternata after 24 hrs by serial dilution method; assay type: functional; summary of the method: as §2
# Aspergillus fumigatus [11] = test: Antimicrobial activity against Aspergillus fumigatus at 30 ug/mL after 3 to 4 days by disk diffusion method; conditions: read-out: IZ
# Aspergillus niger [12] = test: Antimicrobial activity against Aspergillus niger at 30 ug/mL after 3 to 4 days by disk diffusion method; conditions: read-out: IZ
# Alternaria alternata [13] = test: Antimicrobial activity against Alternaria alternata at 30 ug/mL after 3 to 4 days by disk diffusion method; conditions: read-out: IZ
# Staphylococcus aureus [14] = test: Antimicrobial activity against Staphylococcus aureus MTCCB 737 at 30 ug/mL after 16 to 20 hrs by disk diffusion method; assay type: functional; conditions: read-out: IZ
# Summary of the method: (§3)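 Nutrient agar disc diffusion against S. aureus MTCCB 737, S. epidermidis MTCCB 1824 and E. coli MTCCB 1652. Tetracycline served as the standard drug, and DMSO served as the blank. The inhibition zone was measured after 16–20 h at 37 °C.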
# [15] = tested on: Staphylococcus epidermidis; test: Antimicrobial activity against Staphylococcus epidermidis MTCCB 1824 at 30 ug/mL after 16 to 20 hrs by disk diffusion method; assay type: functional; conditions: read-out: IZ; summary of the method: as §3
# Escherichia coli [16] = test: Antimicrobial activity against Escherichia coli MTCCB 1652 at 30 ug/mL after 16 to 20 hrs by disk diffusion method; assay type: functional; conditions: read-out: IZ; summary of the method: as §3
Compound,zone of inhibition at 100 µg/mL (Staphylococcus aureus [1]) [mm],zone of inhibition at 100 µg/mL (Escherichia coli [2]) [mm],zone of inhibition at 100 µg/mL [3] [mm],zone of inhibition at 100 µg/mL (Alternaria alternata [4]) [mm],zone of inhibition at 100 µg/mL (Aspergillus fumigatus [5]) [mm],zone of inhibition at 100 µg/mL (Aspergillus niger [6]) [mm],LC50 (Artemia salina) [ppm],MIC (Escherichia coli [7]) [µg/mL],MIC (Staphylococcus aureus [8]) [µg/mL],MIC (Aspergillus niger [9]) [µg/mL],MIC (Alternaria alternata [10]) [µg/mL],zone of inhibition at 30 µg/mL (Aspergillus fumigatus [11]) [mm],zone of inhibition at 30 µg/mL (Aspergillus niger [12]) [mm],zone of inhibition at 30 µg/mL (Alternaria alternata [13]) [mm],zone of inhibition at 30 µg/mL (Staphylococcus aureus [14]) [mm],zone of inhibition at 30 µg/mL [15] [mm],zone of inhibition at 30 µg/mL (Escherichia coli [16]) [mm]
CSc1nn(-c2nnc(-c3ccccc3)c(-c3ccccc3)n2)c2nc(C)c3c(=O)[nH]cnc3c12,17,10,17,12,11,10,–,–,–,–,–,–,–,–,–,–,–
Nc1nc(=S)[nH]c2nn(-c3nnc(-c4ccccc4)c(-c4ccccc4)n3)c(N)c12,9,13,11,2,11,7,–,–,–,–,–,–,–,–,–,–,–
CSC(Nc1c(C#N)c(SC)nn1-c1nnc(-c2ccccc2)c(-c2ccccc2)n1)=C(C#N)C#N,17,11,21,8,9,6,–,–,–,–,–,–,–,–,–,–,–
CSc1nn(-c2nnc(-c3ccccc3)c(-c3ccccc3)n2)c(N)c1C#N,12,3,7,0,8,6,–,–,–,–,–,–,–,–,–,–,–
CSc1nn(-c2nnc(-c3ccccc3)c(-c3ccccc3)n2)c2nc(C)c(C#N)c(N)c12,19,12,16,5,6,7,–,–,–,–,–,–,–,–,–,–,–
Cc1nc2c(c(=O)[nH]1)c1nnc(C)c(=O)n1n2-c1nnc(-c2ccccc2)c(-c2ccccc2)n1,28,29,26,16,19,15,6.49,12.5,25,25,50,–,–,–,–,–,–
N#Cc1c(N)nn2c(N)c3c(nc12)n(-c1nnc(-c2ccccc2)c(-c2ccccc2)n1)n1c(=O)c2ccccc2nc31,26,20,23,19,21,19,1.39,> 100,50,> 100,50,–,–,–,–,–,–
CC(=O)c1c(-c2ccccc2)nc2c3c(nn2-c2nnc(-c4ccccc4)c(-c4ccccc4)n2)N(c2ccccc2)C(C)=Nc13,18,10,13,9,3,7,–,–,–,–,–,–,–,–,–,–,–
CSc1nn(-c2nnc(-c3ccccc3)c(-c3ccccc3)n2)c2nc(-c3ccccc3)c3c(C)c(C#N)c(N)nc3c12,25,19,22,9,16,11,0.58,25,50,> 100,> 100,–,–,–,–,–,–
CSc1nn(-c2nnc(-c3ccccc3)c(-c3ccccc3)n2)c2nc(C)[nH]c(=O)c12,14,5,11,10,12,9,–,–,–,–,–,–,–,–,–,–,–
CSc1nn(-c2nnc(-c3ccccc3)c(-c3ccccc3)n2)c2nc3c(C#N)c(N)nn3c(N)c12,24,17,22,16,22,18,2.31,> 100,50,25,25,–,–,–,–,–,–
Cc1nc2c(c(=O)[nH]1)c1nnc(-c3ccccc3)n1n2-c1nnc(-c2ccccc2)c(-c2ccccc2)n1,27,26,27,8,17,12,3.54,25,50,50,50,–,–,–,–,–,–
Cc1nc2c(c(NN)nn2-c2nnc(-c3ccccc3)c(-c3ccccc3)n2)c(=O)[nH]1,18,8,10,13,10,11,–,–,–,–,–,–,–,–,–,–,–
CSc1nn(-c2nnc(-c3ccccc3)c(-c3ccccc3)n2)c2nc(-c3ccccc3)c(C(C)=O)c(N)c12,16,13,18,5,10,4,–,–,–,–,–,–,–,–,–,–,–
S=c1nc2c3c(n(-c4nnc(-c5ccccc5)c(-c5ccccc5)n4)nc3[nH]1)N=C(c1ccccc1)N2,16,9,13,5,9,11,–,–,–,–,–,–,–,–,–,–,–
O=C(O)c1cc(O)c(O)c(O)c1 [GALLIC ACID],–,–,–,–,–,–,4.53,–,–,–,–,–,–,–,–,–,–
CC(=O)N1CCN(c2ccc(OCC3COC(Cn4ccnc4)(c4ccc(Cl)cc4Cl)O3)cc2)CC1 (configuration not stated) [KETOCONAZOLE],–,–,–,–,–,–,–,–,–,6.25,6.25,18,20,21,–,–,–
CN(C)[C@@H]1C(O)=C(C(N)=O)C(=O)[C@@]2(O)C(O)=C3C(=O)c4c(O)cccc4[C@@](C)(O)[C@H]3C[C@@H]12 [TETRACYCLINE],–,–,–,–,–,–,–,12.5,6.25,–,–,–,–,–,30,25,28
BLEOMYCIN,–,–,–,–,–,–,0.41,–,–,–,–,–,–,–,–,–,–
